≈ marks a conversion by molar mass, not a printed value. Calls of active or inactive are those of the source. The rule behind the calls is not given here.
Key:
[1] = test system: Staphylococcus aureus; assay: Antibacterial activity against methicillin-resistant Staphylococcus aureus NRS123 USA400 after 18 to 24 hrs by broth microdilution assay; format: functional
How it was run: (§1)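 CLSI broth microdilution with modifications. Bacteria cultured in TSB and exposed to compounds or control antibiotics in triplicate. Plates incubated aerobically at 37 °C for 18–24 h. MIC is the lowest concentration preventing visible growth.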

[2] = test system: Staphylococcus aureus; assay: Antibacterial activity against methicillin-sensitive Staphylococcus aureus NRS107 after 18 to 24 hrs by broth microdilution assay; format: functional; how it was run: as §1
[3] = test system: Staphylococcus aureus; assay: Antibacterial activity against methicillin-resistant Staphylococcus aureus NRS119 after 18 to 24 hrs by broth microdilution assay; format: functional; how it was run: as §1
[4] = test system: Staphylococcus aureus; assay: Antibacterial activity against methicillin-resistant Staphylococcus aureus USA300 NRS384 after 18 to 24 hrs by broth microdilution assay; format: functional; how it was run: as §1
[5] = test system: Staphylococcus aureus; assay: Antibacterial activity against methicillin-resistant Staphylococcus aureus NRS385 USA500 after 18 to 24 hrs by broth microdilution assay; format: functional; how it was run: as §1
[6] = test system: Staphylococcus aureus; assay: Antibacterial activity against vancomycin-resistant Staphylococcus aureus VRS10 after 18 to 24 hrs by broth microdilution assay; format: functional; how it was run: as §1
[7] = test system: Staphylococcus aureus; assay: Antibacterial activity against vancomycin-resistant Staphylococcus aureus VRS11a after 18 to 24 hrs by broth microdilution assay; format: functional; how it was run: as §1
[8] = test system: Staphylococcus aureus; assay: Bacteriostatic activity against methicillin-resistant Staphylococcus aureus USA400 NRS123 at 4 times MIC measured after 24 hrs by time-kill assay; format: functional, organism-based
[9] = test system: Staphylococcus epidermidis; assay: Antibacterial activity against methicillin-resistant Staphylococcus epidermidis NRS101 after 18 to 24 hrs by broth microdilution assay; format: functional; how it was run: as §1
[10] = test system: Streptococcus pneumoniae; assay: Antibacterial activity against penicillin-resistant Streptococcus pneumoniae ATCC 700677 after 18 to 24 hrs by broth microdilution assay; format: functional
How it was run: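 CLSI broth microdilution with modifications. Bacteria exposed to compounds in triplicate and incubated at 37 °C with 5% CO₂ for 18–24 h. MIC is the lowest concentration preventing visible growth.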

[11] = test system: Enterococcus faecium; assay: Antibacterial activity against vancomycin-resistant Enterococcus faecium ATCC 700221 after 18 to 24 hrs by broth microdilution assay; format: functional
How it was run: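 Broth microdilution per CLSI with modifications. Cultured in BHI and exposed to compounds in triplicate. Incubated aerobically at 37 °C for 18–24 h. MIC read as the lowest concentration with no visible growth.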

[12] = test system: Acinetobacter baumannii; assay: Antibacterial activity against Acinetobacter baumannii BAA1605 after 18 to 24 hrs by broth microdilution assay; format: functional
How it was run: (§2)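 Broth microdilution MIC per CLSI guidelines with modifications. Bacteria grown in TSB and exposed to compounds or control antibiotics in triplicate. Plates incubated aerobically at 37 °C for 18–24 h. MIC taken as the lowest concentration with no visible growth.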

[13] = test system: Enterobacter cloacae; assay: Antibacterial activity against Enterobacter cloacae BAA1134 after 18 to 24 hrs by broth microdilution assay; format: functional; how it was run: as §2
[14] = test system: Klebsiella pneumoniae; assay: Antibacterial activity against Klebsiella pneumoniae ATCC BAA-1705 after 18 to 24 hrs by broth microdilution assay; format: functional; how it was run: as §2
[15] = test system: Pseudomonas aeruginosa; assay: Antibacterial activity against Pseudomonas aeruginosa ATCC 15442 after 18 to 24 hrs by broth microdilution assay; format: functional; how it was run: as §2
[16] = test system: Acinetobacter baumannii; assay: Antibacterial activity against Acinetobacter baumannii BAA1605 after 18 to 24 hrs in presence of colistin by broth microdilution assay; format: functional
How it was run: (§3)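 To permeabilize the outer membrane, CLSI broth microdilution in TSB (triplicate) was run with subinhibitory colistin: ¼ × MIC for A. baumannii, E. cloacae and E. coli strains, and P. aeruginosa; ½ × MIC for K. pneumoniae. Plates incubated aerobically at 37 °C for 18–24 h. MIC taken as the lowest concentration with no visible growth.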

[17] = test system: Enterobacter cloacae; assay: Antibacterial activity against Enterobacter cloacae BAA1134 after 18 to 24 hrs in presence of colistin by broth microdilution assay; format: functional; how it was run: as §3
[18] = test system: Klebsiella pneumoniae; assay: Antibacterial activity against Klebsiella pneumoniae ATCC BAA-1705 after 18 to 24 hrs in presence of colistin by broth microdilution assay; format: functional; how it was run: as §3
[19] = test system: Pseudomonas aeruginosa; assay: Antibacterial activity against Pseudomonas aeruginosa ATCC 15442 after 18 to 24 hrs in presence of colistin by broth microdilution assay; format: functional; how it was run: as §3
[20] = test system: Escherichia coli; assay: Antibacterial activity against Escherichia coli BW25113 after 18 to 24 hrs in absence of colistin by broth microdilution method; format: functional; how it was run: as §2
[21] = test system: Escherichia coli; assay: Antibacterial activity against Escherichia coli BW25113 after 18 to 24 hrs in presence of colistin by broth microdilution method; format: functional; how it was run: as §3
[22] = test system: Escherichia coli; assay: Antibacterial activity against AcrAB-TolC deficient Escherichia coli […] after 18 to 24 hrs in absence of colistin by broth microdilution method; format: functional; how it was run: as §2
[23] = test system: Escherichia coli; assay: Antibacterial activity against AcrAB-TolC deficient Escherichia coli […] after 18 to 24 hrs in presence of colistin by broth microdilution method; format: functional; how it was run: as §3
[24] = Cytotoxicity against human HaCaT cells assessed as cell viability at 128 uM measured after 24 hrs by MTS assay; format: cell-based; conditions: read-out: Activity
How it was run: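 HaCaT keratinocytes grown in DMEM with 10% FBS at 37 °C, 5% CO₂. Compounds tested at 16, 32, 64 and 128 µM in triplicate for 24 h; controls received matching DMSO. Viability expressed as percent of DMSO-treated cells (mean ± SD).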

[25] = test system: Staphylococcus aureus; assay: Antibacterial activity against methicillin-resistant Staphylococcus aureus USA300 infected in Balb/c mouse assessed as reduction in bacterial burden in wounded skin area at 2% administered topically twice daily for 5 consecutive days measured 12 hrs post last dose relative to control; format: functional; set-up: scale not given: the % may be the effect or the level left
How it was run: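 Eight-week-old female Balb/c mice (n = 5 per group) received an intradermal injection of 40 μL of 1.32 × 10⁹ CFU/mL MRSA USA300. From abscess formation (~48 h), a 2% suspension in petroleum jelly was applied topically twice daily for 5 days, with a vehicle-only group. Mice were euthanized 12 h after the last dose. Wounds were homogenized in PBS, serially diluted and plated on mannitol salt agar (≥16 h, 37 °C). CFU reduction was calculated against vehicle.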

[26] = test system: Mus musculus; assay: Induction of inflammation in wounded skin area of Balb/c mouse infected with methicillin-resistant Staphylococcus aureus USA300 at 2% administered topically twice daily for 5 consecutive days measured 4 times daily during compound dosing; format: organism-based; conditions: in vivo, topical_or_ocular
How it was run: (§4)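 Female Balb/c mice with intradermal MRSA USA300 abscesses were treated topically twice daily for 5 days with a 2% suspension in petroleum jelly, alongside a vehicle group. Mice were checked at least four times daily during infection and treatment for adverse reactions. Wounds were examined for inflammation and toxicity.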

[27] = Toxicity in wounded skin area of Balb/c mouse infected with methicillin-resistant Staphylococcus aureus USA300 at 2% administered topically twice daily for 5 consecutive days measured 4 times daily during compound dosing; conditions: in vivo, topical_or_ocular; how it was run: as §4
[28] = Cmax in human at 625 mg, po; format: ADME; set-up: dose 625 mg, route oral; conditions: in vivo
[29] = Tmax in human at 625 mg, po; format: ADME; conditions: in vivo
[30] = Cmax in human at 625 mg, iv; format: ADME; set-up: dose 625 mg, route intravenous; conditions: in vivo
[31] = Tmax in human at 625 mg, iv; format: ADME; conditions: in vivo
[32] = Clearance in human at 625 mg, iv; format: ADME; conditions: in vivo
[33] = clinical; conditions: human, in vivo, iv, 625 mg

Compound: COc1ccc(/C=C/c2ccc(C#N)cc2)cc1
- MIC [1]: 32 µM (≈ 7.53 µg/mL)

Compound: COc1cc(/C=C/c2ccc(C#N)cc2)cc(OC)c1
- MIC [1]: 64 µM (≈ 17 µg/mL)

Compound: N#Cc1ccc(/C=C/c2ccc(C#N)cc2)cc1
- MIC [1]: 8 µM (≈ 1.84 µg/mL)
- MIC [2]: 4 µM (≈ 0.921 µg/mL)
- MIC [3]: 1 µM (≈ 0.23 µg/mL)
- MIC [4]: 2 µM (≈ 0.461 µg/mL)
- MIC [5]: 8 µM (≈ 1.84 µg/mL)
- MIC [6]: 8 µM (≈ 1.84 µg/mL)
- MIC [7]: 8 µM (≈ 1.84 µg/mL)
- Activity [8]: Active
- MIC [9]: 1 µM (≈ 0.23 µg/mL)
- MIC [10]: 8 µM (≈ 1.84 µg/mL)
- MIC [11]: > 64 µM
- MIC [12]: > 64 µM
- MIC [13]: > 64 µM
- MIC [14]: > 64 µM
- MIC [15]: > 64 µM
- MIC [16]: 16 µM
- MIC [17]: 4 µM
- MIC [18]: > 64 µM
- MIC [19]: > 64 µM
- MIC [20]: > 64 µM
- MIC [21]: > 64 µM
- MIC [22]: > 64 µM
- MIC [23]: > 64 µM
- viability at 24 h, 128 µM [24]: > 90%
- Activity [25]: 79.02%
- Activity [26]: Non-Toxic
- Activity [27]: Non-Toxic

Compound: N#Cc1ccc(CCc2ccc(C#N)cc2)cc1
- MIC [1]: > 64 µM

Compound: N#Cc1ccc(CCc2cccc(C#N)c2)cc1
- MIC [1]: 32 µM (≈ 7.43 µg/mL)

Compound: CC(=O)NC[C@H]1CN(c2ccc(N3CCOCC3)c(F)c2)C(=O)O1 [LINEZOLID]
- MIC [1]: 1 µM (≈ 0.337 µg/mL)
- MIC [2]: 2 µM (≈ 0.675 µg/mL)
- MIC [3]: 32 µM (≈ 10.8 µg/mL)
- MIC [4]: 2 µM (≈ 0.675 µg/mL)
- MIC [5]: 4 µM (≈ 1.35 µg/mL)
- MIC [6]: 2 µM (≈ 0.675 µg/mL)
- MIC [7]: 2 µM (≈ 0.675 µg/mL)
- MIC [9]: 2 µM (≈ 0.675 µg/mL)
- MIC [10]: 2 µM (≈ 0.675 µg/mL)
- MIC [11]: 0.5 µM (≈ 0.169 µg/mL)
- MIC [12]: > 64 µM
- MIC [13]: > 64 µM
- MIC [14]: > 64 µM
- MIC [15]: > 64 µM
- MIC [16]: > 64 µM
- MIC [17]: 16 µM
- MIC [18]: > 64 µM
- MIC [19]: > 64 µM
- MIC [20]: > 64 µM
- MIC [21]: > 64 µM
- MIC [22]: 16 µM (≈ 5.4 µg/mL)
- MIC [23]: 16 µM
- Cmax [28]: 12700 ng/mL
- Tmax [29]: 1.33 h
- Cmax [30]: 13400 ng/mL
- Tmax [31]: 0.5 h
- clearance [32]: 1.74 mL/min/kg
- half-life [33]: 4.4 h

Compound: CN[C@H](CC(C)C)C(=O)N[C@H]1C(=O)N[C@@H](CC(N)=O)C(=O)N[C@H]2C(=O)N[C@H]3C(=O)N[C@H](C(=O)N[C@H](C(=O)O)c4cc(O)cc(O)c4-c4cc3ccc4O)[C@H](O)c3ccc(c(Cl)c3)Oc3cc2cc(c3O[C@@H]2O[C@H](CO)[C@@H](O)[C@H](O)[C@H]2O[C@H]2C[C@](C)(N)[C@H](O)[C@H](C)O2)Oc2ccc(cc2Cl)[C@H]1O [VANCOMYCIN]
- MIC [1]: 1 µM (≈ 1.45 µg/mL)
- MIC [2]: 1 µM (≈ 1.45 µg/mL)
- MIC [3]: 1 µM (≈ 1.45 µg/mL)
- MIC [4]: 1 µM (≈ 1.45 µg/mL)
- MIC [5]: 1 µM (≈ 1.45 µg/mL)
- MIC [6]: > 64 µM
- MIC [7]: > 64 µM
- MIC [9]: 4 µM (≈ 5.8 µg/mL)
- MIC [10]: 1 µM (≈ 1.45 µg/mL)
- MIC [11]: > 64 µM
- MIC [12]: 32 µM (≈ 46.4 µg/mL)
- MIC [13]: > 64 µM
- MIC [14]: > 64 µM
- MIC [15]: > 64 µM

Compound: N#Cc1ccccc1/C=C/c1ccccc1
- MIC [3]: 4 µM (≈ 0.821 µg/mL)
- MIC [4]: 4 µM (≈ 0.821 µg/mL)

Compound: N#Cc1ccc(CCc2ccncc2)cc1
- MIC [1]: 64 µM (≈ 13.3 µg/mL)

Compound: N#Cc1ccc(/C=C/c2ccc3ccccc3n2)cc1
- MIC [1]: 8 µM (≈ 2.05 µg/mL)
- MIC [3]: 4 µM (≈ 1.03 µg/mL)
- MIC [4]: 4 µM (≈ 1.03 µg/mL)
- MIC [6]: 32 µM (≈ 8.2 µg/mL)

Compound: N#Cc1ccc(/C=C/c2ccc(Cl)c(Cl)c2)cc1
- MIC [1]: > 64 µM

Compound: N#Cc1ccc(CCc2ccccc2C#N)cc1
- MIC [1]: > 64 µM

Source: ChEMBL document CHEMBL4392836, “Second-generation aryl isonitrile compounds targeting multidrug-resistant Staphylococcus aureus” (Bioorg Med Chem, 2019)
